LANA-H2B inh – blocks KSHV LANA binding to histone H2A/H2B; inhibition, % (concentration not given with the values); actives 0.6% (n = 320,000); cell-free LANA-H2A/H2B peptide, fluorescence polarization; AID 2629; in the data active = inhibition mostly above about 10%, no sharp cut-off; inactive = mostly below about 6.7%
Target sequence (Q9QR71 whole entry, looked up): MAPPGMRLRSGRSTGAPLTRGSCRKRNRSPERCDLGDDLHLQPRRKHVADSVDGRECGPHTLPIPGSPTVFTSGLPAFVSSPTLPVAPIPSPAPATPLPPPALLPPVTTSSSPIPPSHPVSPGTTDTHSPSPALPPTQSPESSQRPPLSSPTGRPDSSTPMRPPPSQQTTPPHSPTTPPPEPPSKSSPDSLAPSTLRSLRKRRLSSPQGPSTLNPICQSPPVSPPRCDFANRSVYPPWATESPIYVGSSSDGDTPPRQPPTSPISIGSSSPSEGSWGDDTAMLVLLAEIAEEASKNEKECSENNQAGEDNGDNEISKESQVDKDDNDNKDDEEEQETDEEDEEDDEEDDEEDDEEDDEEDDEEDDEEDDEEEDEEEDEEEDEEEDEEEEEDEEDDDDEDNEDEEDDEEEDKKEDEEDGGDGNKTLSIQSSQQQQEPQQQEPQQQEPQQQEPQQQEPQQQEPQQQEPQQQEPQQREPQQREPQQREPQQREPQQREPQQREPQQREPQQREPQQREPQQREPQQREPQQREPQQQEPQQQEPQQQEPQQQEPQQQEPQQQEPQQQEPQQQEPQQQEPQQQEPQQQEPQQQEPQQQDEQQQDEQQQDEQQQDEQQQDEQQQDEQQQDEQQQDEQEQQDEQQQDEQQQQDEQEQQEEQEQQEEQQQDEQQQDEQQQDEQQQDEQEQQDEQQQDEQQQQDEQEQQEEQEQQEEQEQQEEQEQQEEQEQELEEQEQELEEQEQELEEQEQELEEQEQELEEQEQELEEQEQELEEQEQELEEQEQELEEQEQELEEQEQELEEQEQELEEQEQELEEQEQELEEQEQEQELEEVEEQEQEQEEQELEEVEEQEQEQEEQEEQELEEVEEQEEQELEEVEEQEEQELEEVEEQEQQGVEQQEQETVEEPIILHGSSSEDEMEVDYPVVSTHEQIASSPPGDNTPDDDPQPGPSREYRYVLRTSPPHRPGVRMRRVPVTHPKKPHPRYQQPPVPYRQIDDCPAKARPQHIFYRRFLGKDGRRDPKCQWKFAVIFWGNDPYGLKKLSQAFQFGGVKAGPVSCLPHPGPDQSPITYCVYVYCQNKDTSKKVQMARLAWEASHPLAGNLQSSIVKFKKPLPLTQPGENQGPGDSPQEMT
T cell modulator – T cell immune modulation candidate. actives 0.068% (n = 330,000). 2C CD8+ T cell-vesicle binding, flow cytometry; stronger effect = lower value. response (vesicle binding), % at 7 µM;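 active = response, share of CD8 T cells binding vesicles, and their 90th percentile fluorescence all below set limits, cut at about 80% in these data, passing the limit was not always enough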;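 also: values below 100% mean blocked vesicle binding to the CD8+ T cells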
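System: murine 2C transgenic CD8+ T lymphocytes; also added: QL9-loaded Drosophila micro-vesicles; times: binding 1.5 h at 37 °C; measured by: flow cytometry, PE anti-B7-1 (FL2) versus Alexa647 anti-CD8 (FL8), PFA-fixed; control set: Peptide-free naked vesicles (low) and QL9 vesicles with 0.7% DMSO vehicle (high)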
Arrestin-AP2 inh – inhibitors of human beta-arrestin and AP2 interaction; FITC-arrestin peptide / GST-AP2 beads, flow cytometry; AP2 beta2 appendage carries R879A mutation; inhibition, % at 10 µM; actives 0.31% (n = 340,000);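 active = inhibition above a set limit, near 3 SD of compounds lacking own fluorescence, cut at about 54% in these data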;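 also: plate controls were DMSO wells for no effect and 5 µM unlabelled arrestin peptide for full effect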
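Assay system: GST-AP2 R879A bound to glutathione beads, E. coli-expressed; Medium: PBS with 0.05% Tween 20 and 0.1% BSA; Also added: fluorescein-tagged arrestin peptide at 50 nM final; Timing: 12 min plus 1 h, RT; Measured by: flow cytometry, FL1 (488/535 nm); Evaluation: percent drop in bead-associated FITC signal.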
GASC-1 inh – blocks human GASC-1 demethylase activity | inhibition, % at 2.35 µM | Q9H3R0 | AID 2099 | GST-JMJD2C(1-420) H3K9me3 demethylation, DELFIA europium | actives 0.069% (n = 330,000);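 active = more than half of a compound's replicate wells show inhibition beyond 50%, single wells judged on their own value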;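 also: signal counts dimethyl H3K9 product captured on neutravidin plate; 0% = median of DMSO wells and 100% = 0.3 times that DMSO median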
HDAC3 inh – inhibitors of human histone deacetylase 3; actives 0.15% (n = 320,000); AID 2718; inhibition, % at 8.3 µM; O15379; recombinant HDAC3, fluorogenic peptide/trypsin coupled, fluorescence; in the data active = inhibition above about 26%, passing the limit was not always enough
DSG3 Ab inh – inhibitors of pemphigus antibody binding to human desmoglein-3; DSG3-coupled beads, scFv-anti-DSG3-GFP binding, flow cytometry; stronger effect = lower value; binding (percent of control), % at 10 µM; actives 0.48% (n = 310,000); AID 588358;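 active = binding more than 3 SD below its plate's average and above zero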;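 also: hits lower antibody fragment binding to DSG3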
* = called active by the depositor; i = inactive; ? = inconclusive; / = no result shown; + = active, no number; ! = not active in a repeat. Hits are enriched below; roughly 1.6% of the tested compounds scored in any of these assays.

SMILES | LANA-H2B inh | T cell modulator | Arrestin-AP2 inh | GASC-1 inh | HDAC3 inh | DSG3 Ab inh
CCCCn1c(-c2ccc(Br)cc2F)nc2c1c(=O)[nH]c(=O)n2CC(C)C | 2 | 244 | 39 | -8 | -2 | 56*
O=C(Cn1sc2ccccc2c1=O)Nc1ccc(Cl)cc1 | / | / | / | / | / | 72*
COc1cc(OC)c(OC)cc1CNC(=O)c1cccc(S(=O)(=O)N2CCc3ccccc3C2)c1 | / | / | -10 | / | / | 106
COc1ccc(C(C)(C)C)cc1NC(=O)CCc1c(C)noc1C | 30* | 219 | -35 | 0 | 0 | 98
O=C(COC(=O)c1ccc(S(=O)(=O)N2CCCC2)cc1)NCc1ccc(Cl)cc1 | 3 | 328 | 0 | -1 | -2 | 71*
CC(C)Cn1c(N)c(C(=O)COC(=O)c2ccccc2C(=O)c2ccccc2)c(=O)n(C)c1=O | 1 | 225 | 7 | -3 | -1 | 97
CCCCN(C(=O)c1ccc(Br)o1)C1CCS(=O)(=O)C1 (stereo not drawn) | 2 | 553 | -2 | ? | -3 | 110
COc1ccc2oc(C(=O)N3CCN(C(=O)c4ccco4)CC3)c(C)c2c1 | 20* | 238 | -13 | 1 | 3 | 115
Cc1cc(C)nc(N2CCCC(C(=O)Nc3cccc(Cl)c3)C2)n1 (stereo not drawn) | 2 | 440 | -7 | 7 | -10 | 115
O=c1c([N+](=O)[O-])c[nH]c2ccccc12 | 15* | 207 | 5 | 1 | -1 | 97
COc1ccc(OCCN2CCN(C(=O)c3ccc(OC)cc3)CC2)cc1 | 14* | 509 | 22 | 15 | -3 | 98
Cc1ccc(NC(=O)CSc2nnc(NC(=O)c3ccco3)s2)cc1 | 5 | 306 | 4 | -7 | 4 | 5.9*
CCOC(=O)c1[nH]c2cc(OC)c(OC)cc2c1NC(=O)c1ccc2c(c1)OCO2 | 0 | 215 | -4 | 3 | -1 | 17*
CN(C)c1nc(N(C)C)nc(N(C)C)n1 | 19*! | 515 | 13 | -9 | -6 | /
CCn1c2ccccc2c2cc(NC(=O)c3coc(=O)c(Br)c3)ccc21 | 20* | 475 | / | 2 | -5 | /
O=C(NCCCCc1ccccc1)c1cccc(NC(=O)C2CCCC2)c1 | / | / | -2 | / | / | 103
COc1cc(C(=O)NCCCn2ccnc2)cc(OC)c1OC | 11* | 196 | 10 | 0 | 4 | 111
CCN1CCN(S(=O)(=O)c2ccc(C(C)(C)C)cc2)CC1 | 13* | 394 | 2 | 3 | -4 | 108
CCOC(=O)c1sc(Nc2nc3c(F)cccc3s2)cc1C | -2 | 140 | 4 | 15 | -2 | 78*
Cc1cccc2cc(COC(=O)C3CCCCC3)c(=O)[nH]c12 | -2 | 239 | -4 | 1 | 0 | -4.6*
COc1cc(C(=O)NCCc2ccc3c(c2)OCCO3)ccc1OCC(=O)N1CCOCC1 | 0 | 542 | -4 | 21 | -8 | 108
CCOC(=O)c1ccc(N2CSC3=C(C#N)C(c4cccs4)CC(=O)N3C2)cc1 (stereo not drawn) | 12 | 436 | 1 | 4 | 31* | 104
Cc1ccccc1NS(=O)(=O)c1ccc(C(=O)NCC(c2ccccc2)N(C)C)cc1 (stereo not drawn) | 6 | 335 | 9 | -31 | 6 | /
O=C(O)c1ccc(-n2cc(C(=O)c3ccccc3O)cn2)cc1 | -4 | 243 | 45 | -14 | 4 | 94
CCOc1ccc(Nc2ncnc3c2cnn3-c2ccccc2)cc1 | 1 | 477 | -2 | 15 | 4 | 48*
SMILES | LANA-H2B inh | T cell modulator | Arrestin-AP2 inh | GASC-1 inh | HDAC3 inh | DSG3 Ab inh
O=C(O)CC(O)(CC(=O)O)C(=O)O | 4 | 338 | 3 | 5 | -5 | 96
COc1ccc(C)c2sc(NC(=O)CCS(=O)(=O)c3ccccc3)nc12 | 103* | 169 | -3 | 26 | -7 | 116
CNc1nc(-c2ccccc2)[n+](-c2ccc(C)cc2)s1 | 1 | 590 | 22 | 2 | 42* | 1.4*
CC1(C)C2CCC1(C)C(SC(=N)N)C2 (stereo not drawn) | / | / | 1 | / | / | /
Cc1ccc(SCc2nc(N)nc(Nc3ccccc3C)n2)c(C)c1 | 64* | 148 | 2 | -2 | ? | 81
Cc1cc(Cl)ccc1NC(=O)CN(C)C1=NS(=O)(=O)c2ccccc21 | 1 | 744 | 30 | 6 | -6 | 94
Cc1ccc(-c2nc(CS(=O)CC(=O)N3CCN(c4ccc(F)cc4)CC3)c(C)o2)cc1 (stereo not drawn) | 6 | 107 | -8 | -2 | -2 | 105
Cc1ccccc1OCC(=O)N/N=C/c1ccco1 | -1 | 202 | 6 | 30 | -1 | /
CC1CCN(S(=O)(=O)c2ccc(C(=O)Nc3ncccc3O)cc2)CC1 | 1 | 180 | -8 | 0 | 64* | /
Cc1ccc(S(=O)(=O)N2CCN(C(=O)CNC(=O)c3ccc(Cl)cc3)CC2)cc1 | -2 | 37* | 5 | 7 | 7 | 95
CCOc1cc(N2CCOCC2)c(OCC)cc1NC(=O)CSc1ncccc1C(=O)O | 6 | 556 | 0 | 1 | 6 | 90
CN(C(=O)c1ccccc1C(=O)OCC(=O)c1ccc(F)cc1)c1ccccc1 | -2 | 330 | 15 | 9 | 0 | 91
Cc1cccc(-n2nc(C)c3c2NC2=C(C(=O)CCC2)C3c2ccccn2)c1 (stereo not drawn) | 1 | 247 | 13 | -18 | -1 | 107
Cc1ccc(C(=O)C(C)OC(=O)CN2C(=O)NC3(CCCC3)C2=O)cc1 (stereo not drawn) | 16 | 415 | -9 | -1 | -1 | 95
CCn1cc(Cl)c(C(=O)Nc2ccccc2C(N)=O)n1 | -4 | 264 | 20 | 2 | -2 | 106
Cc1nnc(NC(=O)C2CCN(S(=O)(=O)c3ccc(F)c(F)c3)CC2)o1 | -3 | 250 | -15 | 2 | -1 | ?
COc1ccc(C(=O)Oc2ccc3c(c2)OCO3)cc1OC | -1 | i | -6 | 2 | -9 | 21*
O=C(CSc1nnnn1-c1cccc(F)c1)Nc1nc2ccccc2s1 | 1 | 160 | 8 | -7 | 0 | 11*
Cc1ccc(C(=O)NCC(=O)OCC(=O)Nc2cc(S(=O)(=O)N3CCOCC3)ccc2Cl)s1 | -6 | 226 | -12 | 0 | -23 | /
CCNC(=O)N(CC)C[C@H]1N[C@@](C)(C(=O)OC)[C@H]2C(=O)N(Cc3ccccc3)C(=O)[C@@H]12 | -1 | 304 | -7 | 24 | -6 | 95
